# Bioassay records deposited in PubChem by several laboratories.
# SENP1 FRET inh – SENP1 (human) catalytic domain inhibition | Q9P0U3 | AID 624204 | actives 0.21% (n = 360,000) | inhibition, % at 10 µM | recombinant SENP1 catalytic domain, CyPet-SUMO1-YPet FRET cleavage;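 active = inhibition at least 30% at 10 µM, raw YFP signal under a set limit, fluorescence ratio 0.5 to 1.5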;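 also: 0% = enzyme with DMSO and 100% = no enzyme wells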
# Target sequence (Q9P0U3 419-644 limits assumed): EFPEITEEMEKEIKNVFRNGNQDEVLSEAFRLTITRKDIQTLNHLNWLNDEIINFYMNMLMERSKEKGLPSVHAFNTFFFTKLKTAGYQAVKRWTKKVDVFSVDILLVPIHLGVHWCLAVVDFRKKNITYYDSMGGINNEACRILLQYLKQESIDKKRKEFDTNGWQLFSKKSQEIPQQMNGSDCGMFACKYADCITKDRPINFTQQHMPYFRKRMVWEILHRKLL
#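 material = recombinant human SENP1 catalytic domain, His6-tagged | quantity = 20 pM enzyme | reagent = 25 nM SUMO1 FRET substrate | compound dosing = 10 µM single point, 0.5% DMSO | timing = 50 min enzyme reaction, room temperature, light-protected | detection = FRET, CFP and YFP emission | control set = no-enzyme low, enzyme-DMSO high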
# GRIN3A LBD mod – NR3A (human) ligand-binding domain modulation; NR3A LBD differential scanning fluorimetry, Tm shift; 0% = protein alone, 100% = glycine-bound protein; Tm shift relative to glycine control, % at 25 µM; actives 2.5% (n = 340,000); AID 1259313;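 active = melting temperature shift of at least 10% of the positive control shift, at one fixed dose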
# FAS TE block – blocks the thioesterase domain of human fatty acid synthase | recombinant FAS-TE, OMFH fluorogenic substrate, fluorescence endpoint | inhibition, % at 15 µM | actives 0.67% (n = 360,000);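 active = compounds whose normalised, plate-corrected inhibition of enzyme fluorescence in the single-dose primary screen is 50% or more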;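 also: 0% = DMSO with enzyme and 100% = substrate without enzyme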
# Arrestin-AP2 inh – human beta-arrestin and AP2 interaction inhibition | actives 0.31% (n = 340,000) | FITC-arrestin peptide / GST-AP2 beads, flow cytometry; AP2 beta2 appendage carries R879A mutation | inhibition, % at 10 µM | AID 504490;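 active = inhibition above a set limit, near 3 SD of compounds lacking own fluorescence, cut at about 54% in these data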;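 also: plate controls were DMSO wells for no effect and 5 µM unlabelled arrestin peptide for full effect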
#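 Assay system: GST-AP2 R879A bound to glutathione beads, E. coli-expressed; Medium: PBS with 0.05% Tween 20 and 0.1% BSA; Also added: fluorescein-tagged arrestin peptide at 50 nM final; Timing: 12 min plus 1 h, RT; Measured by: flow cytometry, FL1 (488/535 nm); Evaluation: percent drop in bead-associated FITC signal.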
# iPSC survival up – increases survival of single human iPS cells | actives 0.044% (n = 360,000) | hiPSC single-cell survival, ATPlite luminescence; 100% = ROCK inhibitor wells, 0% = DMSO | survival enhancement, % at 20 µM; in the data active = survival enhancement above about 18%;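 also: cells exposed to compounds for 16 hours before the ATP read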
# Cardio protect – myocardial damage modulation in H9c2 cells. H9c2 cardiomyocytes, H2O2 injury protection, ATPLite, 2 h. protection from H2O2 cell death, % at 20 µM. actives 0.63% (n = 360,000);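 active = compounds giving at least 50% protection of heart cells from peroxide-induced death in the single-dose screen, raw or plate-pattern-corrected value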;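 also: 0% = DMSO wells with peroxide and 100% = DMSO wells without peroxide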
# Numbers without * were called inactive; . = no result shown. An excerpt weighted towards active compounds, which were near 4% of everything screened.
SMILES,SENP1 FRET inh,GRIN3A LBD mod,FAS TE block,Arrestin-AP2 inh,iPSC survival up,Cardio protect
CCCCN(C(C)=O)c1c(CC)nc2ccc(C(=O)NCCOc3ccc(OC)cc3)cn12,1.9,.,-5.5,.,0.5,-3.6
CCOc1cc(C(=S)N2CCOCC2)ccc1OC(=O)c1ccccc1,-1.0,-4.7,9.7,-17.7,-0.1,-5.7
N#Cc1ccccc1Sc1ccccc1C(=O)OCC(=O)NC12CC3CC(CC(C3)C1)C2,1.1,1.7,26.9,13.5,1.0,-5.5
Cc1ccc(-n2nnnc2CNC(=O)C(=O)c2c[nH]c3ccccc23)cc1C,-0.4,.,-3.1,.,0.8,0.7
CCOc1cc(C(=S)N2CCOCC2)ccc1OS(=O)(=O)c1ccccc1,3.6,11.0*,14.3,0.6,-1.7,-3.5
CN(Cc1ccccc1)C(c1ccnc2ccccc12)c1nnnn1-c1ccc2c(c1)OCCO2 (stereo not drawn),2.1,.,22.0,.,0.3,.
CN(Cc1ccccc1)C(=O)c1ccc(NC(=O)Cc2ccc(NC(=O)C3CCN(C(=O)CCc4ccccc4)CC3)cc2)cc1,1.5,12.9*,12.3,-0.1,-3.2,-21.7
CCCCOc1ccc(CONS(=O)(=O)c2ccc(NC(C)=O)cc2)cc1Cl,2.5,28.1*,31.4,0.4,-2.4,-22.1
O=c1c2ccccc2oc2ccc(-c3ccc4cc[nH]c4c3)cc12,1.1,26.0*,14.6,2.1,-0.5,-9.2
Cc1cc(C)c2ccc(N)nc2c1O,-1.0,-0.6,0.2,26.9,-1.9,60.3*
O=C(N/N=C\c1c[nH]c2ccccc12)c1ccc(O)cc1,-2.1,41.5*,-3.6,-14.4,-0.4,-3.7
CC(=O)NCCNc1nc2cc(-c3ccccc3C)sc2c(=O)n1C,1.8,.,0.2,.,0.1,-7.3
COc1cccc(C(=O)Nc2ccc3ccccc3c2)c1,-1.5,30.4*,11.7,36.0,-0.6,-17.0
O=C(CC1c2ccccc2C=C(c2ccsc2)N1c1ccc(-c2cccnc2)cc1)C1CC1 (stereo not drawn),-13.9,.,16.7,.,0.2,.
CCS(=O)(=O)C1=NN2C(=N)/C(=C\c3ccc(OC(=O)c4ccco4)c(OC)c3)C(=O)N=C2S1,-59.6,1.2,2.5,40.2,-0.2,1.1
Cc1ccc(NC(=O)Nc2cccs2)cc1,2.8,11.3*,-4.1,24.1,-1.8,-30.4
Cc1cc(/C=C2/C(=N)N3C(=NC2=O)SN=C3S(C)(=O)=O)c(C)n1-c1ccccc1F,-56.1,-23.5,8.8,8.6,-4.3,-9.7
C[C@H](CO)N1C[C@H](C)[C@H](CN(C)C(=O)Cc2cccnc2)Oc2ncc(Br)cc2C1=O,0.6,.,-6.5,.,-1.9,4.2
Cc1ccc(NC(=O)Nc2cccc(C)n2)c(C)c1,1.9,2.3,-6.8,-4.0,-0.7,-3.9
CCc1cc(-c2[nH]ncc2-c2ccc(OC)cc2)c(O)cc1O,2.2,40.6*,-160.1,49.1,2.3,-12.4
CCCCOc1cccc(C(=O)Nc2ccc(NC(=O)c3ccco3)cc2)c1,-1.3,11.7*,0.0,2.2,0.3,-3.3
CNC[C@H]1Oc2cc(Br)ccc2S(=O)(=O)N([C@H](C)CO)C[C@H]1C,0.6,.,-4.7,.,-1.1,-2.4
CCCCNC(=O)C1(C)CCN1Cc1cccc2c(OC)cc(C(=O)OCC)cc12 (stereo not drawn),0.3,.,10.8,.,3.7,-9.8
CC(=O)Nc1ccc(N=Cc2c(O)ccc3ccccc23)cc1,-24.8,39.4*,-4.2,-0.7,-0.6,13.4
OCCNCc1cc(Br)ccc1OCc1ccccc1,-0.1,12.6*,-7.1,-2.1,-2.9,-6.8
SMILES,SENP1 FRET inh,GRIN3A LBD mod,FAS TE block,Arrestin-AP2 inh,iPSC survival up,Cardio protect
CC(C)CN(C(=O)COC(=O)CCSc1ccc(Cl)cc1)c1c(N)n(Cc2ccccc2)c(=O)[nH]c1=O,-6.3,.,-7.3,.,3.7,-20.5
O=C(O)c1ccc(N=Cc2c(O)ccc3ccccc23)cc1,-57.3,0.3,-3.4,-7.7,-0.3,8.5
Cn1c(NCCc2ccncc2)nc2cc(-c3cccc(C(F)(F)F)c3)sc2c1=O,-1.0,.,14.3,.,-2.5,-0.3
CCOC(=O)c1sc(NC(=O)c2cc(-c3ccccc3C)nc3ccccc23)c(C#N)c1C,19.9,24.3*,31.1,4.1,-0.5,-29.2
Cc1nc(SCC(=O)NCc2ccc(F)cc2)c2c(=O)n(C)c(=O)n(C)c2n1,0.6,-7.4,18.6,2.6,1.8,52.9*
COc1ccc(Cl)cc1NC(=O)c1nnn(CC(=O)Nc2ccc(C)c(C)c2)c1N,0.5,14.5*,-4.5,3.2,-0.5,8.8
CCOC(=O)c1sc(NC(=O)Nc2ccccc2Cl)cc1C,-1.6,28.0*,24.6,-1.3,-3.3,-16.2
COc1ccc(-c2oc(=O)c3cc(OC)c(OC)cc3c2C#CC2(O)CCCCC2)cc1,-55.2,12.9*,-8.3,-8.2,2.7,8.8
C=C(C)[C@H]1CC=C(C(=O)O)CC1,.,1.6,.,.,.,.
Cn1cc([C@]2(O)C(=O)Nc3c(F)cccc32)c2ccccc21,1.6,.,.,.,.,.
Cc1ccc(S(=O)(=O)N2C[C@H]3C(=O)C[C@@H](c4ccc(Cl)cc4)N(S(=O)(=O)c4ccc(C)cc4)[C@H]3C[C@H]2c2ccc(Cl)cc2)cc1,0.9,.,8.3,.,-0.7,1.7
CCOc1ccc(-c2cc(C(=O)Nc3ccc(F)cc3)[nH]n2)c(C)c1,3.8,.,0.9,.,-4.3,-5.3
COc1cccc(C(=O)NNC(=O)c2ccc3ccccc3c2O)c1,-0.9,-1.2,4.1,-15.7,-0.3,23.9
O=C(NC(Cc1ccccc1)C(=O)Oc1ccc2c(C(F)(F)F)cc(=O)oc2c1)OCc1ccccc1 (stereo not drawn),-25.5,14.0*,22.7,6.9,-0.4,1.8
COc1cc2c(-c3ccc(O)cc3)nc3c(c(C)nn3-c3ccccc3)c2cc1OC,-0.5,28.0*,13.2,6.9,0.1,-7.2
O=C1OCCN1C(=O)[C@H]1[C@H](c2ccc(F)cc2)C(c2ccccc2)=NN1c1ccccc1,-48.5,-5.1,30.9,-17.9,-2.2,6.0
CCNC(=S)Nc1ccc(-c2nc3ccccc3[nH]2)cc1,2.7,27.7*,-0.8,-10.5,0.9,-13.7
CCC(C)c1ccc(C(C)NC(=S)NCc2ccc(F)cc2)cc1 (stereo not drawn),2.3,12.7*,24.9,4.2,-0.4,-21.6
C[N+]1(CCC(=O)c2ccccc2)CCCCC1,0.0,10.2*,-11.2,-4.7,3.9,-13.1
O=C(c1ccccc1)c1sc(Nc2ccc3c(c2)OCO3)nc1-c1ccccc1,3.3,.,20.8,.,-1.9,-1.8
CN1OC[C@@H]2CN(C(=O)CCc3ccccc3)[C@H](c3cccc(N4CCOCC4)c3)C[C@@H]21,2.5,-1.1,-5.9,8.0,1.1,2.7
